Laboratory results as given in ChEMBL document CHEMBL4346684, “Synthesis and structure-bactericidal activity relationships of non-ketolides: 9-Oxime clarithromycin 11,12-cyclic carbonate featured with three-to eight-atom-length spacers at 3-OH” (Eur J Med Chem, 2019).
In brackets after ≈: the same amount, converted by molar mass.

Key:
Type in all cases: functional
Staphylococcus aureus [1] = experiment: Antimicrobial activity against constitutively erythromycin resistant and methicillin resistant Staphylococcus aureus PU20 expressing c-ermC incubated in CAMHB medium for 20 hrs by two-fold microbroth dilution method; settings: PU20, 20 h
Method in brief: (§1)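 Purified fresh Staphylococcus isolate at about 5×10^5 CFU/ml final in CAMHB, 35 °C for 20 h. Each run included ATCC strains and reference antibiotics as QC, plus an antibiotic-free growth control.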

Moraxella catarrhalis [2] = experiment: Antimicrobial activity against erythromycin-susceptible Moraxella catarrhalis 13L332 incubated in CAMHB medium for 20 hrs by two-fold microbroth dilution method; settings: 13L332, 20 h
Method in brief: (§2)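 Clinical isolates and ATCC strains, purified by plate activation and used fresh; inoculum about 5×10^5 CFU/ml final. Grown in CAMHB at 35 °C for 20 h.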

Streptococcus pyogenes [3] = experiment: Antimicrobial activity against inducibly erythromycin resistant Streptococcus pyogenes 01-968 expressing i-ermA incubated in CAMHB medium for 20 to 24 hrs by two-fold microbroth dilution method
Streptococcus pyogenes [4] = experiment: Bactericidal activity against inducibly erythromycin resistant Streptococcus pyogenes 01-968 expressing i-ermA assessed as reduction in colony formation incubated in CAMHB medium for 20 to 24 hrs followed by 24 hrs subculturing in the medium without test compound
Moraxella catarrhalis [5] = experiment: Ratio of MBC to MIC for erythromycin-susceptible Moraxella catarrhalis 13L332
Streptococcus pneumoniae [6] = experiment: Antimicrobial activity against erythromycin-susceptible Streptococcus pneumoniae ATCC 49619 incubated in CAMHB medium for 20 to 24 hrs by two-fold microbroth dilution method
Staphylococcus aureus [7] = experiment: Bactericidal activity against constitutively erythromycin resistant and methicillin-resistant Staphylococcus aureus PU20 expressing c-ermC assessed as reduction in colony formation incubated in CAMHB medium for 20 hrs followed by 24 hrs subculturing in the medium without test compound
Streptococcus pneumoniae [8] = experiment: Bactericidal activity against mef-encoded erythromycin resistant Streptococcus pneumoniae PU09 assessed as reduction in colony formation incubated in CAMHB medium for 20 to 24 hrs followed by 24 hrs subculturing in the medium without test compound
Staphylococcus aureus [9] = experiment: Ratio of MBC to MIC for constitutively erythromycin resistant and methicillin-resistant Staphylococcus aureus PU20 expressing c-ermC
Staphylococcus aureus [10] = experiment: Antimicrobial activity against inducibly erythromycin-resistant and methicillin resistant Staphylococcus aureus PU32 expressing i-ermA incubated in CAMHB medium for 20 hrs by two-fold microbroth dilution method; settings: PU32, 20 h; method in brief: as §1
Moraxella catarrhalis [11] = experiment: Bactericidal activity against erythromycin-susceptible Moraxella catarrhalis 13L332 assessed as reduction in colony formation incubated in CAMHB medium for 20 hrs followed by 24 hrs subculturing in the medium without test compound
Staphylococcus aureus [12] = experiment: Bactericidal activity against inducibly erythromycin-resistant and methicillin resistant Staphylococcus aureus PU32 expressing i-ermA assessed as reduction in colony formation incubated in CAMHB medium for 20 hrs followed by 24 hrs subculturing in the medium without test compound
Streptococcus pneumoniae [13] = experiment: Bactericidal activity against erythromycin-susceptible Streptococcus pneumoniae ATCC 49619 assessed as reduction in colony formation incubated in CAMHB medium for 20 to 24 hrs followed by 24 hrs subculturing in the medium without test compound
Streptococcus pneumoniae [14] = experiment: Ratio of MBC to MIC for erythromycin-susceptible Streptococcus pneumoniae ATCC 49619
Streptococcus pneumoniae [15] = experiment: Antimicrobial activity against mef-encoded erythromycin resistant Streptococcus pneumoniae PU09 incubated in CAMHB medium for 20 to 24 hrs by two-fold microbroth dilution method
Streptococcus pyogenes [16] = experiment: Ratio of MBC to MIC for inducibly erythromycin resistant Streptococcus pyogenes 01-968 expressing i-ermA
Streptococcus pneumoniae [17] = experiment: Ratio of MBC to MIC for mef-encoded erythromycin resistant Streptococcus pneumoniae PU09
Haemophilus influenzae [18] = experiment: Ratio of MBC to MIC for azithromycin-susceptible Haemophilus influenzae ATCC 49247
Haemophilus influenzae [19] = experiment: Bactericidal activity against azithromycin-susceptible Haemophilus influenzae ATCC 49247 assessed as reduction in colony formation incubated in HTM broth medium for 20 to 24 hrs followed by 24 hrs subculturing in the medium without test compound
Haemophilus influenzae [20] = experiment: Antimicrobial activity against azithromycin-susceptible Haemophilus influenzae ATCC 49247 incubated in HTM broth medium for 20 to 24 hrs by two-fold microbroth dilution method
Staphylococcus aureus [21] = experiment: Ratio of MBC to MIC for inducibly erythromycin-resistant and methicillin resistant Staphylococcus aureus PU32 expressing i-ermA
Streptococcus pyogenes [22] = experiment: Antimicrobial activity against constitutively erythromycin resistant Streptococcus pyogenes A2 expressing c-erm incubated in CAMHB medium for 20 to 24 hrs by two-fold microbroth dilution method
Method in brief: (§3)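 Purified fresh Streptococcus isolate at about 5×10^5 CFU/ml final in CAMHB with 5% horse serum, 35 °C for 20–24 h. […] Each run included ATCC strains and reference antibiotics as QC, plus an antibiotic-free growth control.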

[23] = system: Staphylococcus epidermidis; experiment: Antimicrobial activity against Staphylococcus epidermidis E1 incubated in CAMHB medium for 20 hrs by two-fold microbroth dilution method; settings: E1, 20 h; method in brief: as §2
Staphylococcus aureus [24] = experiment: Antimicrobial activity against inducibly erythromycin-resistant Staphylococcus aureus PU32 expressing i-ermA incubated in CAMHB medium for 20 hrs by two-fold microbroth dilution method; settings: PU32, 20 h
Method in brief: (§4)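 Purified fresh Staphylococcus isolate at about 5×10^5 CFU/ml final in CAMHB, 35 °C for 20 h. […] Each run included ATCC strains and reference antibiotics as QC, plus an antibiotic-free growth control.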

Staphylococcus aureus [25] = experiment: Antimicrobial activity against erythromycin-susceptible Staphylococcus aureus ATCC 29213 incubated in CAMHB medium for 20 hrs by two-fold microbroth dilution method; settings: ATCC 29213, 20 h; method in brief: as §2
Streptococcus pyogenes [26] = experiment: Antimicrobial activity against erythromycin-susceptible Streptococcus pyogenes A3 incubated in CAMHB medium for 20 to 24 hrs by two-fold microbroth dilution method
Staphylococcus aureus [27] = experiment: Antimicrobial activity against inducibly erythromycin resistant Staphylococcus aureus PU64 expressing i-ermA incubated in CAMHB medium for 20 hrs by two-fold microbroth dilution method; settings: PU64, 20 h; method in brief: as §4
Staphylococcus aureus [28] = experiment: Antimicrobial activity against constitutively erythromycin resistant Staphylococcus aureus PU20 expressing c-ermC incubated in CAMHB medium for 20 hrs by two-fold microbroth dilution method; settings: PU20, 20 h; method in brief: as §4
Streptococcus pneumoniae [29] = experiment: Antimicrobial activity against constitutively erythromycin resistant Streptococcus pneumoniae PU27 expressing c-erm incubated in CAMHB medium for 20 to 24 hrs by two-fold microbroth dilution method; method in brief: as §3

Compound | MIC (Staphylococcus aureus [1]) [µg/mL] | MIC (Moraxella catarrhalis [2]) [µg/mL] | MIC (Streptococcus pyogenes [3]) [µg/mL] | MBC (Streptococcus pyogenes [4]) [µg/mL] | Ratio (Moraxella catarrhalis [5]) | MIC (Streptococcus pneumoniae [6]) [µg/mL] | MBC (Staphylococcus aureus [7]) [µg/mL] | MBC (Streptococcus pneumoniae [8]) [µg/mL] | Ratio (Staphylococcus aureus [9]) | MIC (Staphylococcus aureus [10]) [µg/mL] | MBC (Moraxella catarrhalis [11]) [µg/mL] | MBC (Staphylococcus aureus [12]) [µg/mL] | MBC (Streptococcus pneumoniae [13]) [µg/mL] | Ratio (Streptococcus pneumoniae [14]) | MIC (Streptococcus pneumoniae [15]) [µg/mL] | Ratio (Streptococcus pyogenes [16]) | Ratio (Streptococcus pneumoniae [17]) | Ratio (Haemophilus influenzae [18]) | MBC (Haemophilus influenzae [19]) [µg/mL] | MIC (Haemophilus influenzae [20]) [µg/mL] | other results
CC[C@H]1OC(=O)[C@H](C)[C@@H](OCC#Cc2ccc(C(=O)c3ccccc3)s2)[C@H](C)[C@@H](O[C@@H]2O[C@H](C)C[C@H](N(C)C)[C@H]2O)[C@](C)(OC)C[C@@H](C)/C(=N\OC)[C@H](C)[C@H]2OC(=O)O[C@@]21C | 32 (≈ 36.8 µM) | 8 (≈ 9.21 µM) | 4 (≈ 4.6 µM) | 8 (≈ 9.21 µM) | 2 | 8 (≈ 9.21 µM) | > 256 | 8 (≈ 9.21 µM) | >8 | > 256 | 16 (≈ 18.4 µM) | > 256 | 16 (≈ 18.4 µM) | 2 | 4 (≈ 4.6 µM) | 2 |  |  |  |  | 
CC[C@H]1OC(=O)[C@H](C)[C@@H](OCC#Cc2ccc(-c3ccccn3)s2)[C@H](C)[C@@H](O[C@@H]2O[C@H](C)C[C@H](N(C)C)[C@H]2O)[C@](C)(OC)C[C@@H](C)/C(=N\OC)[C@H](C)[C@H]2OC(=O)O[C@@]21C | 256 (≈ 304 µM) | 4 (≈ 4.75 µM) | 8 (≈ 9.5 µM) | 64 (≈ 76 µM) | 2 | 4 (≈ 4.75 µM) | 256 (≈ 304 µM) | 16 (≈ 19 µM) | 1 | > 256 | 8 (≈ 9.5 µM) | > 256 | 16 (≈ 19 µM) | 4 | 8 (≈ 9.5 µM) | 8 | 2 |  |  |  | 
CC[C@H]1OC(=O)[C@H](C)[C@@H](OCC#Cc2ccc(OCc3ccccc3)cc2)[C@H](C)[C@@H](O[C@@H]2O[C@H](C)C[C@H](N(C)C)[C@H]2O)[C@](C)(OC)C[C@@H](C)/C(=N\OC)[C@H](C)[C@H]2OC(=O)O[C@@]21C | 32 (≈ 37 µM) | 8 (≈ 9.25 µM) | 4 (≈ 4.62 µM) | 8 (≈ 9.25 µM) | 1 | 8 (≈ 9.25 µM) | 256 (≈ 296 µM) | 16 (≈ 18.5 µM) | 8 | > 256 | 8 (≈ 9.25 µM) | > 256 | 32 (≈ 37 µM) | 4 | 8 (≈ 9.25 µM) | 2 | 2 |  |  |  | 
CC[C@H]1OC(=O)[C@H](C)[C@@H](OC(=O)CCNCCCCc2cccnc2)[C@H](C)[C@@H](O[C@@H]2O[C@H](C)C[C@H](N(C)C)[C@H]2O)[C@](C)(OC)C[C@@H](C)/C(=N\OC)[C@H](C)[C@H]2OC(=O)O[C@@]21C | 256 (≈ 302 µM) |  | 64 (≈ 75.4 µM) | 128 (≈ 151 µM) |  | 1 (≈ 1.18 µM) | 256 (≈ 302 µM) | 4 (≈ 4.71 µM) | 1 | 128 (≈ 151 µM) |  | > 256 | 4 (≈ 4.71 µM) | 4 | 2 (≈ 2.36 µM) | 2 | 2 | 2 | 256 (≈ 302 µM) | 128 (≈ 151 µM) | 
CC[C@H]1OC(=O)[C@H](C)[C@@H](OC(=O)CCNCCCc2ccc(-n3ccnc3)cc2)[C@H](C)[C@@H](O[C@@H]2O[C@H](C)C[C@H](N(C)C)[C@H]2O)[C@](C)(OC)C[C@@H](C)/C(=N\OC)[C@H](C)[C@H]2OC(=O)O[C@@]21C | 64 (≈ 71.1 µM) |  | 16 (≈ 17.8 µM) | 32 (≈ 35.6 µM) |  | 2 (≈ 2.22 µM) | > 256 | 8 (≈ 8.89 µM) | >4 | 64 (≈ 71.1 µM) |  | 128 (≈ 142 µM) | 4 (≈ 4.44 µM) | 2 | 4 (≈ 4.44 µM) | 2 |  | 1 | 256 (≈ 284 µM) | 256 (≈ 284 µM) | Ratio (Staphylococcus aureus [21]): 2
CC[C@H]1OC(=O)[C@H](C)[C@@H](O[C@H]2C[C@@](C)(OC)[C@@H](O)[C@H](C)O2)[C@H](C)[C@@H](O[C@@H]2O[C@H](C)C[C@H](N(C)C)[C@H]2O)[C@](C)(OC)C[C@@H](C)C(=O)[C@H](C)[C@@H](O)[C@]1(C)O [CLARITHROMYCIN] | > 256 | 0.031 (≈ 0.0414 µM) | 1 to 8 (≈ 1.34 to 10.7 µM) | 8 to 64 (≈ 10.7 to 85.6 µM) | 4 | 0.06 to 0.064 (≈ 0.0802 to 0.0856 µM) | > 256 | 8 to 32 (≈ 10.7 to 42.8 µM) |  | 32 (≈ 42.8 µM) | 0.125 (≈ 0.167 µM) | > 256 | 0.125 to 0.25 (≈ 0.167 to 0.334 µM) | 2 - 4 | 4 (≈ 5.35 µM) | >8 | 2 - 8 | 2 | 8 (≈ 10.7 µM) | 4 (≈ 5.35 µM) | MIC (Streptococcus pyogenes [22]): 128 µg/mL (≈ 171 µM); MIC [23]: > 256 µg/mL; MIC (Staphylococcus aureus [24]): > 256 µg/mL; MIC (Staphylococcus aureus [25]): 0.25 µg/mL (≈ 0.334 µM); Ratio (Staphylococcus aureus [21]): >8; MIC (Streptococcus pyogenes [26]): ≤ 0.032 µg/mL; MIC (Staphylococcus aureus [27]): > 256 µg/mL; MIC (Staphylococcus aureus [28]): > 256 µg/mL; MIC (Streptococcus pneumoniae [29]): 4 µg/mL (≈ 5.35 µM)
